pIC50: −log10 of the molar value. Each block holds one molecule with its values, some of them ahead of it. Calls of active or inactive are those of the source. The calls are words filed in the database; no cut-off is given here.
Experiments:
[1] = target: Phosphatidylinositol 4,5-bisphosphate 3-kinase catalytic subunit alpha isoform (Homo sapiens, UniProt P42336, S473D); test: Inhibition of PI3Kalpha in human PC3 cells expressing Akt1 S473D mutant assessed as phosphorylation of Akt Thr308 by immunoblotting; assay type: cell-based, PC-3
[2] = target: Serine/threonine-protein kinase mTOR (Mus musculus, UniProt Q9JLN9); test: Inhibition of mTOR in p53-deficient MEF assessed as phosphorylation of S6K1 at Thr389 by immunoblotting
[3] = target: Serine/threonine-protein kinase mTOR (Homo sapiens, UniProt P42345)
[4] = AUC in C57BL/6 mouse at 1 mg/kg, iv; assay type: ADME, organism-based; set-up: dose 1 mg/kg, route intravenous; settings: plasma
[5] = target: Phosphatidylinositol 4-kinase alpha (Homo sapiens, UniProt P42356); test: Inhibition of PI4Kalpha
Method in brief: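 Biochemical LanthaScreen enzymatic lipid kinase assay run as an outsourced profiling service. Inhibitor at 10 concentrations, three-fold serial dilutions starting from 1 μM. ATP at the apparent ATP Km for the assay. IC50 derived from the dose-response.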

[6] = AUC in Swiss albino mouse at 10 mg, ip; assay type: ADME, organism-based; settings: plasma
Mus musculus [7] = test: In vivo inhibition of mTOR complex 1 in C57BL/6 mouse lung assessed as reduction of S6 phosphorylation at S235/236 at 20 mg/kg, ip after up to 6 hrs by Western blotting; assay type: functional, organism-based; set-up: dose 20 mg/kg
Method in brief: (§1)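 They received a single IP dose of 20 mg/kg (NMP stock diluted 1:4 with 50% PEG400) for 2, 6 or 10 h; vehicle controls were dosed for 10 h. Mice were re-fed 1 h before sacrifice. Liver and lung were sonicated in HEPES pH 7.4 lysis buffer with phosphatase and protease inhibitors. Lysates were Bradford-normalized and immunoblotted for Akt S473 and S6 S235/236.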

Mus musculus [8] = test: In vivo inhibition of mTOR complex 1 in C57BL/6 mouse liver assessed as reduction of S6 phosphorylation at S235/236 at 20 mg/kg, ip after up to 10 hrs by Western blotting; assay type: functional, organism-based; set-up: dose 20 mg/kg; method in brief: as §1
[9] = Cmax in Swiss albino mouse at 10 mg, ip; assay type: ADME, organism-based; set-up: dose 10 mg, route intraperitoneal; settings: in vivo
[10] = Volume of distribution at steady state in C57BL/6 mouse at 1 mg/kg, iv; assay type: ADME, organism-based; set-up: dose 1 mg/kg, route intravenous; settings: in vivo, read-out: Vdss
[11] = AUC in C57BL/6 mouse at 10 mg/kg, po; assay type: ADME, organism-based; set-up: dose 10 mg/kg, route oral; settings: plasma
[12] = Tmax in C57BL/6 mouse at 10 mg/kg, po; assay type: ADME, organism-based; set-up: dose 10 mg/kg, route oral; settings: in vivo
[13] = Cmax in C57BL/6 mouse at 10 mg/kg, po; assay type: ADME, organism-based; set-up: dose 10 mg/kg, route oral; settings: in vivo
[14] = Cmax in C57BL/6 mouse at 1 mg/kg, iv; assay type: ADME, organism-based; set-up: dose 1 mg/kg, route intravenous; settings: in vivo
[15] = Mean retention time in C57BL/6 mouse at 1 mg/kg, iv; assay type: ADME, organism-based; set-up: dose 1 mg/kg, route intravenous; settings: in vivo
[16] = Tmax in Swiss albino mouse at 10 mg, ip; assay type: ADME, organism-based; settings: in vivo
Mus musculus [17] = test: In vivo inhibition of mTOR complex 2 in C57BL/6 mouse assessed as reduction of Akt1 phosphorylation at S473 at 20 mg/kg, ip after 2 to 3 hrs by Western blotting
[18] = Mean retention time in C57BL/6 mouse at 10 mg/kg, po; assay type: ADME, organism-based; set-up: dose 10 mg/kg, route oral; settings: in vivo

Sequence of Phosphatidylinositol 4,5-bisphosphate 3-kinase catalytic subunit alpha isoform (P42336 whole entry, looked up, stated change not applied, canonical isoform): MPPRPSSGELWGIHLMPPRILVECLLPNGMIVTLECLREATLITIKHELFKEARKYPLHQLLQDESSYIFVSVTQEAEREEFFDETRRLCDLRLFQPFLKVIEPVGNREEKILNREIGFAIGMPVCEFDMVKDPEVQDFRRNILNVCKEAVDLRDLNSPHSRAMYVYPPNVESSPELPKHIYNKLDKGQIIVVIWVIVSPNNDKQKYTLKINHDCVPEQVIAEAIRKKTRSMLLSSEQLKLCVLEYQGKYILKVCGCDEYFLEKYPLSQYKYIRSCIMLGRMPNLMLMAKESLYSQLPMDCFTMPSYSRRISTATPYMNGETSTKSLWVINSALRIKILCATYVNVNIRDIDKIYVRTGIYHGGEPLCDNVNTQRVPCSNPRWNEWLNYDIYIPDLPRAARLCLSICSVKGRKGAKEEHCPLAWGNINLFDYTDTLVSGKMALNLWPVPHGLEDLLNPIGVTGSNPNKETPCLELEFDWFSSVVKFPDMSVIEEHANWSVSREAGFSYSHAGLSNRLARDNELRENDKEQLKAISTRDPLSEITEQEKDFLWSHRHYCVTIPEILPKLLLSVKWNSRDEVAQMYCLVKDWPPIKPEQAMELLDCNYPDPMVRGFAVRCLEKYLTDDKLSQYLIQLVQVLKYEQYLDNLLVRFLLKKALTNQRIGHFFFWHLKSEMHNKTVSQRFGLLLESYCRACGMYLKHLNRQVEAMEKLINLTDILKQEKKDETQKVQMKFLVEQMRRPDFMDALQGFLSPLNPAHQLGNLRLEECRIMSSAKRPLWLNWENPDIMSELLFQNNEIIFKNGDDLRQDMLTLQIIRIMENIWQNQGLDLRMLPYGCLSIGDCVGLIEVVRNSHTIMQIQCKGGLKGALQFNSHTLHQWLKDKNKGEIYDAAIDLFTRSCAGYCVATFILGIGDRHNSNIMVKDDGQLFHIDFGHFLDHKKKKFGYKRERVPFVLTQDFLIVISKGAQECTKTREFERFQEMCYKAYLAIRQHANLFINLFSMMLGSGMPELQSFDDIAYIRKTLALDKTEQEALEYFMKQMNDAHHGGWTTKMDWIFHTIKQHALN
Sequence of Phosphatidylinositol 4-kinase alpha (P42356 whole entry): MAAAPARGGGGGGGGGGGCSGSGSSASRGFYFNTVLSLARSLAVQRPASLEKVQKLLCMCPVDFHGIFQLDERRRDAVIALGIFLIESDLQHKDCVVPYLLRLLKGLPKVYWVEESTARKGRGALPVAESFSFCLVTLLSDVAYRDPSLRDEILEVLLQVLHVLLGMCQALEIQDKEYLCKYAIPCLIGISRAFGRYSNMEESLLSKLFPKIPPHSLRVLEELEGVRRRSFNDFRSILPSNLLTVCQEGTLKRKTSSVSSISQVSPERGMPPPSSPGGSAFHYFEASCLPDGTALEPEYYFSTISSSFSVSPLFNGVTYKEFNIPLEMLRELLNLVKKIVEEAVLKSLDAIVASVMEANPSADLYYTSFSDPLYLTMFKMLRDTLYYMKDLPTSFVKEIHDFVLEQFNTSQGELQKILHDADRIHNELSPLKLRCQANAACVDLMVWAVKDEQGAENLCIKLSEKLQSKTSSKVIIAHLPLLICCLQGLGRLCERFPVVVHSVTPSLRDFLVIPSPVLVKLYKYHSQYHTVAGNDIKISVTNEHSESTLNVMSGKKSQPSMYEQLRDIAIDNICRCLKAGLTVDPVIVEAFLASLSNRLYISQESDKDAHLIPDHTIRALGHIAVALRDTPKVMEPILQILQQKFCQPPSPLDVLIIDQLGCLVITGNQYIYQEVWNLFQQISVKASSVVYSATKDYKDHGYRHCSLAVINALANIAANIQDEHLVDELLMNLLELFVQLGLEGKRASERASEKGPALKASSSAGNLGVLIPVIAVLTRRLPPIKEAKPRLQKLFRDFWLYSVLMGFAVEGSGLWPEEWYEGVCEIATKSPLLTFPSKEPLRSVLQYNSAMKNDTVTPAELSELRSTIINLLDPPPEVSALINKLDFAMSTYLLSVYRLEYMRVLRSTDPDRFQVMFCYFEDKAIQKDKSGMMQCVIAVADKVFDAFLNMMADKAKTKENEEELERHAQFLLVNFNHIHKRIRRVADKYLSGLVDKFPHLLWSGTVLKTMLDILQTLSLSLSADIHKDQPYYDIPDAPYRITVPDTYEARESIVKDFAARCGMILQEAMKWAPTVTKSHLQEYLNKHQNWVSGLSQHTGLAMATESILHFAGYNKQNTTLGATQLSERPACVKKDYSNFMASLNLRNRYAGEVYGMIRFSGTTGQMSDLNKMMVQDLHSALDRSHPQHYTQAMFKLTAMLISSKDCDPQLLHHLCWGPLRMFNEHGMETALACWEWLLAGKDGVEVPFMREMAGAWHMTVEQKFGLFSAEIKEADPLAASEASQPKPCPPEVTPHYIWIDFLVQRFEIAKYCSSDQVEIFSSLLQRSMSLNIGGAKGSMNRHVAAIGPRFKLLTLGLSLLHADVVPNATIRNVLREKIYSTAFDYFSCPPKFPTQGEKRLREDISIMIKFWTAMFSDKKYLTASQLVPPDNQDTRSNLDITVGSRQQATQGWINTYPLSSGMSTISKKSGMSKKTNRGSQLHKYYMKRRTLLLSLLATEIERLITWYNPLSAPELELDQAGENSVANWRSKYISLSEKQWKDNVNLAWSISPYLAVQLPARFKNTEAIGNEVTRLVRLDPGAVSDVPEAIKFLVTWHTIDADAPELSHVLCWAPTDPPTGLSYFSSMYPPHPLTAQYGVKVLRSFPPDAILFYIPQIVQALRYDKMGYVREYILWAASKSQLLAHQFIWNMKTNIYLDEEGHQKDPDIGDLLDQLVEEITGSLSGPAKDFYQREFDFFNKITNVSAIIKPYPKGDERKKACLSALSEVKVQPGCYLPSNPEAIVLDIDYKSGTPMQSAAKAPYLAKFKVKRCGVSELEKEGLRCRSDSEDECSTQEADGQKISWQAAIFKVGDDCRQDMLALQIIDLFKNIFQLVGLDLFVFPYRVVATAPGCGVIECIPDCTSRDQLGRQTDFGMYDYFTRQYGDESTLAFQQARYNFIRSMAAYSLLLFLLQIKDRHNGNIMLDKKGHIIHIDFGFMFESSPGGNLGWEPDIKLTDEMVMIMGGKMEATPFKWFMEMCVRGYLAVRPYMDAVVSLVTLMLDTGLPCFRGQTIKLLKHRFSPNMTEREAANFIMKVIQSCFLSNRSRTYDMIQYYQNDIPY

Structure (SMILES): CN(C)CCC(=O)N1CCN(c2ccc(Nc3ccnc4ccc(-c5cnc6ccccc6c5)cc34)cc2C(F)(F)F)CC1
pIC50 [1]: < 6.52
pIC50 [2]: < 6.52

Structure (SMILES): O=C(CN1CCOCC1)N1CCC(c2ccc(-n3c(=O)ccc4cnc5ccc(-c6cnc7ccccc7c6)cc5c43)cc2C(F)(F)F)CC1
pIC50 [2]: 8.30

Structure (SMILES): CCC(=O)N1CCN(c2ccc(N3C(=O)NCc4cnc5ccc(-c6cnc7ccccc7c6)cc5c43)cc2C(F)(F)F)CC1
pIC50 [2]: < 6.52

Structure (SMILES): CCC(=O)N1CCN(c2ccc(N3C(=O)OCc4cnc5ccc(-c6cnc7ccccc7c6)cc5c43)cc2C(F)(F)F)CC1
pIC50 [2]: < 6.52

Structure (SMILES): CC(=O)N1CCN(c2ccc(-n3c(=O)ccc4cnc5ccc(-c6cnc7ccccc7c6)cc5c43)cc2C(F)(F)F)CC1
pIC50 [1]: < 6.52
pIC50 [3]: 8.27
pIC50 [2]: 8.52

Structure (SMILES): CCC(=O)N1CCN(c2ccc(-n3c(=O)ccc4cnc5ccc(-c6cnc7ccccc7c6)cc5c43)cc2C(F)(F)F)CC1 [TORIN1]
AUC [4]: 720 ng·h/mL
pIC50 [5]: < 5.00
AUC [6]: 5720 ng·h/mL
inhibition (Mus musculus [7]): Active
inhibition (Mus musculus [8]): Active
Cmax [9]: 5120 ng/mL
Vd [10]: 0.59 L/kg
AUC [11]: 396 ng·h/mL
Tmax [12]: 15 min
Cmax [13]: 223 ng/mL
Cmax [14]: 2760 ng/mL
MRT [15]: 25.8 min
Tmax [16]: 4.8 min
inhibition (Mus musculus [17]): Active
MRT [18]: 90.6 min

Now from value to molecule:

pIC50 [2]: 7.52
Structure (SMILES): CCC(=O)N1CC=C(c2ccc(-n3c(=O)ccc4cnc5ccc(-c6cnc7ccccc7c6)cc5c43)cc2C(F)(F)F)CC1

pIC50 [2]: 7.00
Structure (SMILES): CCC(=O)N1CCN(c2ccc(-n3c(=O)c(C)cc4cnc5ccc(-c6cnc7ccccc7c6)cc5c43)cc2C(F)(F)F)CC1

pIC50 [2]: < 6.52
Structure (SMILES): CCC(=O)N1CCN(c2ccc(-n3c(=O)cc(C)c4cnc5ccc(-c6cnc7ccccc7c6)cc5c43)cc2C(F)(F)F)CC1

pIC50 [2]: 6.52
Structure (SMILES): CCC(=O)N1CCN(c2ccc(-n3c(=O)n(C)c(=O)c4cnc5ccc(-c6cnc7ccccc7c6)cc5c43)cc2C(F)(F)F)CC1

pIC50 [1]: < 6.52
pIC50 [2]: < 6.52
Structure (SMILES): O=C(O)N1CCN(c2ccc(Nc3ccnc4ccc(-c5cnc6ccccc6c5)cc34)cc2C(F)(F)F)CC1

— ChEMBL document CHEMBL1255226 (J Med Chem, 2010)
